From ChEMBL document CHEMBL6092223, “Covalent Inhibitors of KEAP1 with Exquisite Selectivity” (J Med Chem, 2024)
The source made the active and inactive calls. No cut-off for these calls is given here.

What was measured:
[1] = molecular target: T1, Keap1/Nrf2 (Homo sapiens, UniProt Q14145); assay: Inhibition of Keap1/Nrf2 protein-protein interaction in human HepG2 cells transfected with beta-lactamase under the control of ARE incubated for 16 hrs by ARE-reporter based FRET assay; assay type: cell-based
T1 sequence (Q16236 whole entry): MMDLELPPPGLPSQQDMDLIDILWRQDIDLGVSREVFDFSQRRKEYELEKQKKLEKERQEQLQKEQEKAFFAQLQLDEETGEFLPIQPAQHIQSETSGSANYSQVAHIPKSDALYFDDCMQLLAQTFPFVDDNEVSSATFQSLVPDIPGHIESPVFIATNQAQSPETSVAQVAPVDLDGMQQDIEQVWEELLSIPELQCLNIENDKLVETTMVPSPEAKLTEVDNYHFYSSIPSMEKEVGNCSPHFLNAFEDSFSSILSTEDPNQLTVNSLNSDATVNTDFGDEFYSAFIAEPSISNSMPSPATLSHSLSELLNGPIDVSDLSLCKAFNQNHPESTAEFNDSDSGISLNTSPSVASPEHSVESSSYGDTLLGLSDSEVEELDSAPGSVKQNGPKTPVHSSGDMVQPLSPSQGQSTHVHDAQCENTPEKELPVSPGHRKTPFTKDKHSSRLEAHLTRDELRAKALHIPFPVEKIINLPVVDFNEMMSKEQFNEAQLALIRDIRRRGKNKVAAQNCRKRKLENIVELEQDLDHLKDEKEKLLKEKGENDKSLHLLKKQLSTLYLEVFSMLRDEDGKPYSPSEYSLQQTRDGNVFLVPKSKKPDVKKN
T1 sequence (Q14145 whole entry): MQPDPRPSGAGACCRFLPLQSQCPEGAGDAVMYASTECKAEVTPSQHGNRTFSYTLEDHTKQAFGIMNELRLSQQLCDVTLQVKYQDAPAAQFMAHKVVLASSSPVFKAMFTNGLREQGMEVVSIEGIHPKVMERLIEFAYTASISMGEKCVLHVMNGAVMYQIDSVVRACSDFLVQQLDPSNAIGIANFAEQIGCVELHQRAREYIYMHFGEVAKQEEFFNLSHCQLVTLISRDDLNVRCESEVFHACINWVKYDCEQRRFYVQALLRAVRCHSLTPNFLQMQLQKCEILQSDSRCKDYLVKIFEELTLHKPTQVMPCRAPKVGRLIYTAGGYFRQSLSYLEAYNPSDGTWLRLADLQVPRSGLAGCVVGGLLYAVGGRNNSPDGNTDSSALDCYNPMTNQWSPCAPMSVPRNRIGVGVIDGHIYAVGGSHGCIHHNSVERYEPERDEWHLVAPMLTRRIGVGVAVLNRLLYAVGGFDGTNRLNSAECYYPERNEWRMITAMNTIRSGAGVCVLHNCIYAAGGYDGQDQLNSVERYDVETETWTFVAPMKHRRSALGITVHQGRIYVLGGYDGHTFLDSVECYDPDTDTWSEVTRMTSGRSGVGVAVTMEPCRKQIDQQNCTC

[2] = molecular target: T1, Keap1/Nrf2; assay: Inhibition of human Keap1/PL-tagged human Nrf2 protein-protein interaction in human PathHunter U2OS Keap1-NRF2 Nuclear Translocation cells assessed as increase in Nrf2 translocation incubated for 3 hrs by luminescence based analysis; assay type: cell-based
[3] = In vivo activation of Nrf2 in male db/db mouse assessed as increase in NQO1 mRNA expression in kidney at 100 mg/kg, po administered via gavage and measured after 6 hrs relative to control; assay type: functional
How it was run: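 Fed male db/db mice (8–10 weeks) dosed 100 mg/kg by oral gavage in 1% HEC. Kidney Nqo1 mRNA measured at 6 h or 24 h and expressed as % change versus vehicle-treated mice.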

[4] = In vivo activation of Nrf2 in male db/db mouse assessed as increase in NQO1 mRNA expression in kidney at 100 mg/kg, po administered via gavage and measured after 24 hrs relative to control; assay type: functional
[5] = in vitro; assay type: ADME, Microsome; settings: rat, pooled liver microsomes, time < 55 min, read-out: CLH
[6] = AUC in male db/db mouse at 100 mg/kg, po administered via gavage and measured after 24 hrs; assay type: ADME, organism-based; settings: in vivo
How it was run: (§1)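 Male db/db mice (8–10 weeks), fed, single oral gavage of 100 mg/kg; vehicle 1% hydroxyethyl cellulose, except one compound given in Phosal 50PG/ethanol/PEG400.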

[7] = Efflux ratio of apparent permeability across basolateral to apical over apical to basolateral side in human Caco-2 cells at 10 uM incubated for 120 mins by LC-MS/MS analysis; settings: caco-2, 2 h
[8] = Apparent permeability across apical to basolateral side in human Caco-2 cells at 10 uM incubated for 120 mins by LC-MS/MS analysis
[9] = molecular target: T2, Kelch-like protein 26 (Homo sapiens) (UniProt Q53HC5); assay: Binding affinity to human KLHL26 BTB domain (34 to 161 residues) extracted from Escherichia coli BL21(DE3)-R3-pRARE2 cells assessed as adduct formation at 100 uM by LC-MS analysis
T2 sequence (whole entry): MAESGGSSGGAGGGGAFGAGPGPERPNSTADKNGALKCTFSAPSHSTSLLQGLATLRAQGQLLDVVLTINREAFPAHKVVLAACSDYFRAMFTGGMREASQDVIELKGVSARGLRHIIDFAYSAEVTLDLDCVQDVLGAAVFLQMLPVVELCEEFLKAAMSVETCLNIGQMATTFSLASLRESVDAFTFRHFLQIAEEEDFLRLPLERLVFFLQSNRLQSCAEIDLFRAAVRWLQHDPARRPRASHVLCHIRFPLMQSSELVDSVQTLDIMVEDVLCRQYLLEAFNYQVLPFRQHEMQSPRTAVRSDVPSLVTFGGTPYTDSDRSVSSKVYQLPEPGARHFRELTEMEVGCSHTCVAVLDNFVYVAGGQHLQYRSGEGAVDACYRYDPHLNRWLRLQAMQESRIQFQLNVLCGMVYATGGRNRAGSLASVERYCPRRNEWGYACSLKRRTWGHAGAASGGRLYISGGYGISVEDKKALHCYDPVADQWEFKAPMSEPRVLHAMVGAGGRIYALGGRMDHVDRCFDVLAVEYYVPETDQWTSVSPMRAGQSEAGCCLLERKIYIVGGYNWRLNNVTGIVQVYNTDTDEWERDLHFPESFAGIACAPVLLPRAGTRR

[10] = Genotoxicity in human TK6 cells assessed as clastogenicity at 10 uM measured after 4 to 24 hrs by DNA damage response assay; assay type: toxicity, cell-based; settings: tk6, 10 µM, time 4-24 hrs
[11] = Genotoxicity in […] assessed as clastogenicity at 10 uM measured after 4 to 24 hrs by DNA damage response assay; assay type: toxicity, cell-based; settings: time 4-24 hrs
[12] = Cmax in male db/db mouse at 100 mg/kg, po administered via gavage and measured after 30 mins; assay type: ADME, organism-based; settings: in vivo, 0.5 h; how it was run: as §1
[13] = molecular target: Kelch-like ECH-associated protein 1 (Homo sapiens) (UniProt Q14145); assay: Binding affinity to human Keap1 BTB domain (48 to 213 residues) extracted from Escherichia coli BL21(DE3)-R3-pRARE2 cells assessed as adduct formation at 100 uM by LC-MS analysis
Chain of Kelch-like ECH-associated protein 1 (Homo sapiens) (Q14145 whole entry, the tested form may be a part): as the sequence (Q14145 whole entry) above

[14] = in vitro; assay type: ADME, Microsome; settings: human, pooled liver microsomes, time < 55 min, read-out: CLH
[15] = in vitro; assay type: ADME, Microsome; settings: mouse, pooled liver microsomes, time < 55 min, read-out: CLH
[16] = molecular target: T3, Perilipin-3 (Homo sapiens) (UniProt O60664); assay: Binding affinity to PLIN3 at C60 residue in human MDA-MB-231 cells at 1 uM incubated for 3 hrs in presence of IAA by proteome-wide scale isoTOP ABPP method; assay type: cell-based
T3 sequence (whole entry): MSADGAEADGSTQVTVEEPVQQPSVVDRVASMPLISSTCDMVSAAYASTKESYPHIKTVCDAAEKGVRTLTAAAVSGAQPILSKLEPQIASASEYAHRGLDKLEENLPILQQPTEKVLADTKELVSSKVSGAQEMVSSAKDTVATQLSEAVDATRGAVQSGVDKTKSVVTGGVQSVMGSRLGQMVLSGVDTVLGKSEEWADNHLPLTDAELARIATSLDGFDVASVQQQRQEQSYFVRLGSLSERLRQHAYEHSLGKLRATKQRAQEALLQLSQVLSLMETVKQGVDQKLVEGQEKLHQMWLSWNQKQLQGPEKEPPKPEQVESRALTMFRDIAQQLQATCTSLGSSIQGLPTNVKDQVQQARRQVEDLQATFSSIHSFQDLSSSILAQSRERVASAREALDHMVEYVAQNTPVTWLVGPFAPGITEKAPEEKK
How it was run: (§2)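 Live MDA-MB-231 cells treated 3 h with compound at 1 μM, or with DMSO vehicle. 100 μM iodoacetamide-alkyne then added as a clickable cysteine-reactive probe. Cysteine competition read by isoTOP ABPP; competed peptides called at ratio R > 4.5.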

[17] = molecular target: T4, RNA-binding protein 12B (Homo sapiens) (UniProt Q8IXT5); assay: Binding affinity to RBM12B at C204 residue in human MDA-MB-231 cells at 1 uM incubated for 3 hrs in presence of IAA by proteome-wide scale isoTOP ABPP method; assay type: cell-based; how it was run: as §2
T4 sequence (whole entry): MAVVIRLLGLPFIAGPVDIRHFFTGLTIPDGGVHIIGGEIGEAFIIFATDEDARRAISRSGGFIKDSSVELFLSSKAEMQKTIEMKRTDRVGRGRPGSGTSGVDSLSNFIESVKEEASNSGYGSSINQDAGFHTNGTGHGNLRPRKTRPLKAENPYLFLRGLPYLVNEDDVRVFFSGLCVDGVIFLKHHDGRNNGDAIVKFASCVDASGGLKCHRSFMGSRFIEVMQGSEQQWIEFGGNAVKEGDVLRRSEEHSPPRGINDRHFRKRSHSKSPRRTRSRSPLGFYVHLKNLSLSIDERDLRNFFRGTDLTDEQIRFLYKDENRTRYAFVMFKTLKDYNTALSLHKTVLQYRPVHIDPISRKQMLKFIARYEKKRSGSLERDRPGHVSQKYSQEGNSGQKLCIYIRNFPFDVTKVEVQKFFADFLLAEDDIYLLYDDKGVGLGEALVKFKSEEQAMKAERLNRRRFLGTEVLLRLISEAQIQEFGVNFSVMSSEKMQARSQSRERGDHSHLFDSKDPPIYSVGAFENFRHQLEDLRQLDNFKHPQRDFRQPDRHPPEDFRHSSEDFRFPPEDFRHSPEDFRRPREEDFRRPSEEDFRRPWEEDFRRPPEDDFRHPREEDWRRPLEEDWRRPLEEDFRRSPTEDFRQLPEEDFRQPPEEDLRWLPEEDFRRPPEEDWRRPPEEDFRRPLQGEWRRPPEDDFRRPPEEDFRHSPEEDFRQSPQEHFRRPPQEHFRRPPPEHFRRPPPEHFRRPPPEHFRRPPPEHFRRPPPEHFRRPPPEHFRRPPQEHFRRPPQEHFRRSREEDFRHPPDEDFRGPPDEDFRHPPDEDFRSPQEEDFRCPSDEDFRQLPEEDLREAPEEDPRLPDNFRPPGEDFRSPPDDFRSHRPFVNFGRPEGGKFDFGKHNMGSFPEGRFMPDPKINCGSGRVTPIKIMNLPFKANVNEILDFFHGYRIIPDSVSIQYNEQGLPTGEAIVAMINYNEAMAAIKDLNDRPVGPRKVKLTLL

[18] = molecular target: T3, Perilipin-3 (Homo sapiens); assay: Binding affinity to PLIN3 at C39 residue in human MDA-MB-231 cells at 1 uM incubated for 3 hrs in presence of IAA by proteome-wide scale isoTOP ABPP method; assay type: cell-based; how it was run: as §2
[19] = test system: Mus musculus; assay: Induction of NQO1 mRNA expression in Nrf2-/- mouse kidney at 10 mg/kg measured after 24 hrs; assay type: functional, organism-based
[20] = test system: Mus musculus; assay: Induction of NQO1 mRNA expression in C57BI6 mouse kidney at 10 mg/kg measured after 24 hrs; assay type: functional, organism-based
[21] = molecular target: Kelch-like ECH-associated protein 1 (Homo sapiens) (UniProt Q14145); assay: Binding affinity to human Keap1 BTB domain (48 to 213 residues) extracted from Escherichia coli BL21(DE3)-R3-pRARE2 cells assessed as adduct formation by intact mass spectrometry
[22] = test system: Mus musculus; assay: Induction of NQO1 mRNA expression in C57BI6 mouse kidney at 100 mg/kg measured after 24 hrs; assay type: functional, organism-based
[23] = test system: Fibroblast; assay: Effect on ARE signal response in Nrf2 knockout mouse embryonic fibroblast cells; assay type: functional, cell-based
[24] = species on record: Homo sapiens; assay: Binding affinity to human Keap1 BTB domain C151A mutant (48 to 213 residues) extracted from Escherichia coli BL21(DE3)-R3-pRARE2 cells assessed as adduct formation by intact mass spectrometry
[25] = test system: Mus musculus; assay: Induction of NQO1 mRNA expression in Nrf2-/- mouse kidney at 100 mg/kg measured after 24 hrs; assay type: functional, organism-based

SMILES: CCS(=O)(=O)c1nc(S(=O)(=O)c2ccccc2Cl)c(N2CC3(CC3)C2)s1
- EC50 [1]: ≥ 13 µM
- EC50 [2]: > 32 µM

SMILES: Cc1ccc(S(=O)(=O)c2nc(S(=O)(=O)c3ccccc3)sc2N2CCN(C)CC2)cc1
- EC50 [1]: 0.115 µM
- EC50 [2]: 0.338 µM

SMILES: CN1CCN(c2sc(S(=O)(=O)C3CC3)nc2S(=O)(=O)c2ccccc2Cl)CC1=O
- Activity [3]: 149%
- Activity [4]: 164%

SMILES: CCP1(=O)CCN(c2sc(S(=O)(=O)CC)nc2S(=O)(=O)c2cccc(Cl)c2Cl)CC1
- Activity [3]: 125%
- CLint scaled at 0.75 h, 0.1 µM [5]: 62 mL/min/kg
- AUC [6]: 8.5 µM·h
- EC50 [1]: 0.16 µM
- Activity [4]: 116%
- EC50 [2]: 0.527 µM
- Ratio [7]: 8.7
- Papp A→B at 2 h, 10 µM [8]: 3 ×10⁻⁶ cm/s
- Activity [9]: inactive
- Activity [10]: Non-toxic
- Activity [11]: Non-toxic
- Cmax [12]: 6.39 µM
- Activity [13]: Active
- CLint scaled at 0.75 h, 0.1 µM [14]: 2.6 mL/min/kg
- CLint scaled at 0.75 h, 0.1 µM [15]: 52 mL/min/kg

SMILES: CCS(=O)(=O)c1nc(S(=O)(=O)c2ccccc2Cl)c(N2CCN(C)C(=O)[C@H]2C)s1
- Activity [3]: 344%
- Activity [16]: Active
- Activity [17]: Active
- Activity [18]: Active
- Activity [9]: inactive
- Activity [13]: Active

SMILES: CCS(=O)(=O)c1nc(S(=O)(=O)c2ccccc2Cl)c(N2CCP(C)(=O)CC2)s1
- CLint scaled at 0.75 h, 0.1 µM [5]: 5.6 mL/min/kg
- EC50 [1]: 0.946 µM
- EC50 [2]: 4.21 µM
- Ratio [7]: 4.5
- Papp A→B at 2 h, 10 µM [8]: 1.4 ×10⁻⁶ cm/s

SMILES: CC1(C)CC[C@]2(C(=O)O)CC[C@]3(C)[C@H](C(=O)C=C4[C@@]5(C)C=C(C#N)C(=O)C(C)(C)[C@@H]5CC[C@]43C)[C@@H]2C1
- Activity [19]: inactive
- Activity [20]: Active

SMILES: CCS(=O)(=O)c1nc(S(=O)(=O)c2ccccc2C#N)c(N2CCN(C)C(=O)C2)s1
- Activity [3]: 299%
- Activity [4]: 209%

SMILES: Cc1ccc(S(=O)(=O)c2nc(S(=O)(=O)c3ccccc3)sc2N2CCOCC2)cc1
- EC50 [2]: 0.27 µM

SMILES: CCS(=O)(=O)c1nc(S(=O)(=O)c2ccccc2C#N)c(N2CCN(C)C(=O)[C@H]2C)s1
- Activity [3]: 88%
- Activity [4]: 214%
- Activity [9]: inactive
- Activity [13]: Active

SMILES: CCS(=O)(=O)c1nc(S(=O)(=O)c2ccc(-c3cccn(C)c3=O)cc2)c(N2CCN(C)C(=O)C2)s1
- EC50 [1]: 0.516 µM
- EC50 [2]: 1.49 µM
- Ratio [7]: 46
- Papp A→B at 2 h, 10 µM [8]: 0.74 ×10⁻⁶ cm/s
- CLint scaled at 0.75 h, 0.1 µM [14]: 8.5 mL/min/kg
- CLint scaled at 0.75 h, 0.1 µM [15]: 22 mL/min/kg

SMILES: C=Cc1nc(S(=O)(=O)c2ccccc2Cl)c(N2CCN(C)C(=O)C2)s1
- Activity [17]: Active

SMILES: CCS(=O)(=O)c1nc(S(=O)(=O)c2ccccc2Cl)c(N2CCN(C)C(=O)C2)s1
- Activity [3]: 199%
- Activity [21]: Active
- Activity [22]: Active
- Activity [4]: 379%
- Activity [23]: Not active; Compound Selectively Acts Through Keap1-Nrf2 Axis
- Activity [24]: inactive
- Activity [25]: inactive
